pIC50: −log10 of the molar value. Blank lines part the entries; values can stand above or below the compound they belong to. Active and inactive are the calls of the source. The calls are words filed in the database; no cut-off is given here.
Assays:
L1210 [1] = test: In vitro antitumor activity against L1210 leukemia cell line.; assay type: functional; details: Mus musculus, read-out: ID50 (the source's name)
Mus musculus [2] = test: In vivo antitumor activity of the compound(ip, 25 mg/kg for 5 days) against CD2F1 mice implanted intraperitoneally with P388 leukemia cells.; assay type: functional; details: route intraperitoneal
Mus musculus [3] = test: In vivo antitumor activity of the compound(ip, 100 mg/kg for 5 days) against CD2F1 mice implanted intraperitoneally with P388 leukemia cells.; assay type: functional; details: route intraperitoneal
Mus musculus [4] = test: In vivo antitumor activity of the compound(ip, 6.25 mg/kg for 5 days) against CD2F1 mice implanted intraperitoneally with P388 leukemia cells.; assay type: functional; details: route intraperitoneal
Mus musculus [5] = test: In vivo antitumor activity of the compound(ip, 12.5 mg/kg for 5 days) against CD2F1 mice implanted intraperitoneally with P388 leukemia cells; Day 30 survivors=1/6; assay type: functional; details: route intraperitoneal
Mus musculus [6] = test: In vivo antitumor activity of the compound(ip, 25 mg/kg for 5 days) against CD2F1 mice implanted intraperitoneally with P388 leukemia cells; Day 30 survivors=2/6; assay type: functional; details: route intraperitoneal
Mus musculus [7] = test: In vivo antitumor activity of the compound(ip, 12.5 mg/kg for 5 days) against CD2F1 mice implanted intraperitoneally with P388 leukemia cells.; assay type: functional; details: route intraperitoneal
Mus musculus [8] = test: In vivo antitumor activity of the compound(ip, 50 mg/kg for 5 days) against CD2F1 mice implanted intraperitoneally with P388 leukemia cells.; assay type: functional; details: route intraperitoneal
HCT-8 = test: In vitro antitumor activity against HCT-8 colon cancer cell line.; assay type: functional; details: Homo sapiens, read-out: ID50 (the source's name)
[9] = Ratio of the ID50's showing antitumor activity against HCT-8 and L1210 leukemia cell lines.; assay type: functional
Outline: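 Ratio taken as ID50 in HCT-8 cells divided by ID50 in L1210 cells, both ID50s expressed as molar concentrations.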

Mus musculus [10] = test: In vivo antitumor activity of the compound(ip, 6.25 mg/kg for 5 days) against CD2F1 mice implanted intraperitoneally with P388 leukemia cells; Day 30 survivors=1/6; assay type: functional; details: route intraperitoneal
Mus musculus [11] = test: In vivo antitumor activity of the compound(ip, 3.12 mg/kg for 5 days) against CD2F1 mice implanted intraperitoneally with P388 leukemia cells.; assay type: functional; details: route intraperitoneal
Mus musculus [12] = test: In vivo antitumor activity of the compound(ip, 3.12 mg/kg for 5 days) against CD2F1 mice implanted intraperitoneally with P388 leukemia cells; Day 30 survivors=2/6; assay type: functional; details: route intraperitoneal
Mus musculus [13] = test: In vivo antitumor activity of the compound(ip, 50 mg/kg for 5 days) against CD2F1 mice implanted intraperitoneally with P388 leukemia cells; Day 30 survivors=1/6; assay type: functional; details: route intraperitoneal
L1210 [14] = test: In vitro antitumor activity against L1210 leukemia cell line; IA= Inactive; assay type: functional, cell-based; details: Mus musculus
Mus musculus [15] = test: In vivo antitumor activity of the compound(ip, 25 mg/kg for 5 days) against CD2F1 mice implanted intraperitoneally with P388 leukemia cells; Day 30 survivors=1/6; details: route intraperitoneal
Mus musculus [16] = test: In vivo antitumor activity of the compound(ip, 25 mg/kg for 5 days) against CD2F1 mice implanted intraperitoneally with P388 leukemia cells.; details: route intraperitoneal

SMILES: CCN(CC)CCN1Nc2c3ccc(O)cc3nc3c([N+](=O)[O-])ccc1c23.CS(=O)(=O)O
pIC50 (L1210 [1]): 7.08
T/C (Mus musculus [2]): 130%

SMILES: CCN(CC)CCCN1Nc2c3cc(OC)ccc3nc3c([N+](=O)[O-])ccc1c23.CS(=O)(=O)O
pIC50 (L1210 [1]): 5.89
T/C (Mus musculus [2]): 210%

SMILES: CCN(CC)CCN1Nc2c3cccc(OC)c3nc3c([N+](=O)[O-])ccc1c23.CS(=O)(=O)O
T/C (Mus musculus [3]): 111%
pIC50 (L1210 [1]): 6.19

pIC50 (L1210 [1]): 6.35
SMILES: COc1ccc2c(c1)-c1nn(CCNCCO)c3ccc([N+](=O)[O-])c(c13)N2

SMILES: CCN(CC)CCN1Nc2c3ccccc3nc3c([N+](=O)[O-])ccc1c23.CS(=O)(=O)O
pIC50 (L1210 [1]): 6.72
T/C (Mus musculus [4]): 165%

SMILES: CCN(CC)CCN1Nc2c3cc(OC)c(OC)cc3nc3c([N+](=O)[O-])ccc1c23.CS(=O)(=O)O
T/C (Mus musculus [3]): 126%
pIC50 (L1210 [1]): 5.96

SMILES: CCOc1ccc2c(c1)-c1nn(CCN(C)C)c3ccc([N+](=O)[O-])c(c13)N2.CS(=O)(=O)O
Activity (Mus musculus [5]): 1

SMILES: CCCOc1ccc2c(c1)-c1nn(CCN(CC)CC)c3ccc([N+](=O)[O-])c(c13)N2.CS(=O)(=O)O
pIC50 (L1210 [1]): 6.34
T/C (Mus musculus [2]): 273%
Activity (Mus musculus [6]): 2

SMILES: CCN(CC)CCN1Nc2c3ccc(OCc4ccccc4)cc3nc3c([N+](=O)[O-])ccc1c23.CS(=O)(=O)O
T/C (Mus musculus [7]): 87%
pIC50 (L1210 [1]): 6.74

SMILES: CCN(CC)CCN1Nc2c3c(OC)cc(OC)cc3nc3c([N+](=O)[O-])ccc1c23.CS(=O)(=O)O
pIC50 (L1210 [1]): 6.31
T/C (Mus musculus [8]): 94%

SMILES: CCN(CC)CCN1Nc2c3cc(SC)ccc3nc3c([N+](=O)[O-])ccc1c23.CS(=O)(=O)O
pIC50 (L1210 [1]): 5.96
pIC50 (HCT-8): 6.46
Ratio [9]: 0.32
T/C (Mus musculus [8]): 114%

SMILES: COc1ccc2c(c1)-c1nn(CCN3CCCC3)c3ccc([N+](=O)[O-])c(c13)N2.CS(=O)(=O)O
pIC50 (L1210 [1]): 6.80
T/C (Mus musculus [2]): 211%

SMILES: CCCC(=O)Oc1ccc2c(c1)-c1nn(CCN(CC)CC)c3ccc([N+](=O)[O-])c(c13)N2.CS(=O)(=O)O
Activity (Mus musculus [10]): 1
pIC50 (L1210 [1]): 8.37

SMILES: CC(=O)Oc1ccc2nc3c([N+](=O)[O-])ccc4c3c(c2c1)NN4CCCN(C)C.CS(=O)(=O)O
T/C (Mus musculus [11]): 252%
pIC50 (L1210 [1]): 8.72
Activity (Mus musculus [12]): 2

SMILES: CCN(CC)CCN1Nc2c3cc4c(cc3nc3c([N+](=O)[O-])ccc1c23)OCO4.CS(=O)(=O)O
pIC50 (L1210 [1]): 6.80
T/C (Mus musculus [8]): 173%

SMILES: CCCCOc1ccc2c(c1)-c1nn(CCN(CC)CC)c3ccc([N+](=O)[O-])c(c13)N2.CS(=O)(=O)O
T/C (Mus musculus [7]): 209%
pIC50 (L1210 [1]): 7.92

SMILES: CN(C)CCN1Nc2c3cc(N(C)C)ccc3nc3c([N+](=O)[O-])ccc1c23.CS(=O)(=O)O
pIC50 (L1210 [1]): 6.22
T/C (Mus musculus [2]): 189%

SMILES: CCN(CC)CCN1Nc2c3cc(OC)c(Cl)cc3nc3c([N+](=O)[O-])ccc1c23.CS(=O)(=O)O
pIC50 (L1210 [1]): 6.57
T/C (Mus musculus [2]): 112%

pIC50 (L1210 [1]): 6.66
SMILES: Cl.O=[N+]([O-])c1ccc2c3c(c4ccccc4nc13)NN2CCNCCO
T/C (Mus musculus [2]): 235%

SMILES: CCNCCN1Nc2c3cc(OC)ccc3nc3c([N+](=O)[O-])ccc1c23.CS(=O)(=O)O
pIC50 (L1210 [1]): 6.68
Activity (Mus musculus [13]): 1
pIC50 (HCT-8): 6.92
Ratio [9]: 0.57
T/C (Mus musculus [8]): 240%

SMILES: CCN(CC)CCN1Nc2c3cc(OCc4ccccc4)ccc3nc3c([N+](=O)[O-])ccc1c23.CS(=O)(=O)O
pIC50 (L1210 [1]): 7.57
T/C (Mus musculus [8]): 200%

SMILES: COc1ccc2c(c1)-c1nn(CCO)c3ccc([N+](=O)[O-])c(c13)N2
ID50 (L1210 [14]): inactive

SMILES: C=CCOc1ccc2nc3c([N+](=O)[O-])ccc4c3c(c2c1)NN4CCN(CC)CC.CS(=O)(=O)O
pIC50 (L1210 [1]): 6.24
Activity (Mus musculus [15]): 1
T/C (Mus musculus [16]): 258%

SMILES: COc1ccc2c(c1)-c1nn(CCCN(C)C)c3ccc([N+](=O)[O-])c(c13)N2.CS(=O)(=O)O
Ratio [9]: 0.33
Activity (Mus musculus [6]): 2

Source: ChEMBL document CHEMBL1126317, “2-(aminoalkyl)-5-nitropyrazolo[3,4,5-kl]acridines, a new class of anticancer agents” (1992)
